Data published in the EternaBench riboswitch data.

Tested on: MS2 coat protein
Assay: apparent Kd, MS2 coat protein; higher = weaker binding; RNA-MaP array; FMN 200 µM where present
Outline: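 The apparent Kd comes from binding curves fitted cluster by cluster, filtered, and summarised as a median. Those curves followed SNAP-549-labelled MS2 coat protein from 0.7 or 1.5 nM, doubling to 3 µM, on Illumina sequencing-chip clusters where stalled E. coli RNA polymerase had transcribed the designs, without and then with constant ligand. The buffer was 100 mM Tris-HCl pH 7.5, 80 mM KCl, 4 mM MgCl2, BSA, DTT, yeast tRNA and Tween-20, and green signal was normalised to red-channel RNA signal and control-cluster median Fmax.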

[1] = designed as: ON switch for flavin mononucleotide, no ligand
[2] = ligand present: flavin mononucleotide, designed as: ON switch for flavin mononucleotide
[3] = designed as: OFF switch for flavin mononucleotide, no ligand
[4] = ligand present: flavin mononucleotide, designed as: OFF switch for flavin mononucleotide

| Sequence | apparent Kd [1] [nM] | apparent Kd [2] [nM] | apparent Kd [3] [nM] | apparent Kd [4] [nM] |
| --- | --- | --- | --- | --- |
| GCUGUCGCAUGAGGAUAUGGUCAGCUUUGCUGACCAGAAGGCAUGUCAAUAGACAUGAGGAUCACCCAUGUAGUAAAGACAGCU | 375 | 33.9 |  |  |
| GGAUAGGACAGAGGAUAUACGUGCUAGAGAUAGUAGCAAAAUUUCCUCACAUGAGGAUCACCCAUGUAGAAGGCUGUCCUAUCG |  |  | 19.6 | 365 |
| AACUGACAUGAGGAUCACCCAUGUCAGGAUAUGCUUCAUAAAAACAAACAAAAAUGAUGCAGAAGGGACAUGGA |  |  | 16.6 | 41.6 |
| CUGAAUAGAGGAUAUUGUACUGCUGACAUGAGGAUCACCCAUGUAUGUUAACUCGGCCGUCGAGAAGGCUAACAUA |  |  | 42.8 | 26.7 |
| CACAAUCUAUCUGAGGAUAUCAUGAAAAAAACAUGAGGAUCACCCAUGUGCAGGAAAACUGCAUAUGAGAAGGCAGAUAGAUUGG | 658 | 28.3 |  |  |
| ACAUGAGGAUCACCCAUGUAAUGAAGGGUACUAUACUAAACGUAGGAUAUCGAUGUAAGAUUGUACGAGAAGGACGAUUGCCUU |  |  |  | 38.8 |
| AUAUUACGAGGAUAUCGUCUCUCCCACAUGAGGAUCACCCAUGUUAUCCAUGUUUCGUUUCGAGAAGGCGUAAGUU |  |  | 75.9 | 58 |
| CAGGUCUGAGGAUAUCCAUCUUCAUACAUGAGGAUCACCCAUGUUUACCUCUGGGUUUUCGGAGAAGGCAGUUUUU |  |  | 354 | 397 |
| GUGGUACAUGAGGAUCACCCAUGUUAGGAUAUCGCGUGAGGUUUUGCUUCCGCGCGCGCGAGAAGGGACGUCUU |  |  | 28.3 | 23.9 |
| AUCAGCUCGUCAGGAUAUACGUCACUGCGUCAGCGGUGUGGUAAGAUCACAUGAGGAUCACCCAUGUAGAAGGGACGAGCUGAU |  |  | 13.6 | 232 |
| CUUCAGUCAGGAUAUCUGCACGCUGGUGAGACCGGACGGAAGGAGAAGGGACAUGAGGAUCACCCAUGUAAAGC |  |  | 14 | 17.5 |
| CGAUGAGUAGGAUAUGCGUCGGAUGCAUCUGCAUGUCACUUACAUGAGGAUCACCCAUGUAGAAGGGCUCGUUC |  |  | 19 | 26 |
| GUGGUUGUCGUAGGAUAUGUAGGAUAUUCCUACAUGAGGAUCACCCAUGUUCGCAUGGAAGAAGGAUAGAAGGACGAUGACCAG | 76.7 | 388 |  |  |
| UCGUUCCGUGUAGGAUAUUGGCCUUCUCUGGGCCGAGAAGGACAUGAGGAUCACCCAUGUAUGUUAUUAUCGCGCGUGGCGCAU |  |  | 26.9 | 84.9 |
| ACAUGAGGAUCACCCAUGUGUACAUAGGAUAUUGAUGAUUAUGGUUUAAGAAAAGUAAUUGCCCACAAGAAGGAUGCCUCAUCU | 36.5 | 27.7 |  |  |
| UGGUCAUGAUCAGGAUAUUAACAUGGGCUACAUUAAGAAGGGAUAGUGAGAUGCGAACGGAACGACAUGAGGAUCACCCAUGUA | 44.6 | 35 |  |  |
| GCAGCUAUUAUUAUACAUGAGGAUCACCCAUGUUACAUGUGUAAGGAUAUUGAAGUUUUUAUAAUCAAGAAGGUACUAUGCUGC | 14.4 | 9.33 |  |  |
| CGAGACCUCACAGGAUAUGCUGGACUUUGUCCAGCAGAAGGGUGAAAACAUGAGGAUCACCCAUGUAUGGUCUCCAAAUUUAAC | 175 | 12.9 |  |  |
| AUAAUUUUAUAUAUCAUAUAAAUCAGAAGGCAUAACAUGAGGAUCACCCAUGUAUAUUAUUGUUAUGAGGAUAUGAUUUAGUUA |  |  | 15.8 | 65.5 |
| GUGGUUCGCGAGAAGGGAGCUUAAGGACGCGGCUCAGGAUAUCGUACAUGAGGAUCACCCAUGUGCUGGCAUCUCCAGUGCGUG |  |  | 118 | 56.1 |
| AAUUUACAUGAGGAUCACCCAUGUCAGGAUAUGGUUUUAUUUUUUUCUUUUUUUGAUUCCAGAAGGGACAGUUA |  |  | 148 | 79.6 |
| CGCGAACAGGUUAACAUGAGGAUCACCCAUGUGGACUCAUGGUAGGAUAUCGGGAAGGAGGAAACCGAGAAGGGCUGGUGAGCC | 634 | 443 |  |  |
| AUAAUGUGAGGAUAUACAUGAGGAUCACCCAUGUAAUUAAAUCGGAGAGCCACAAUUCGUAGAAGGUACAUUUA |  |  | 22 | 27.7 |
| CAUACACAUGAGGAUCACCCAUGUGAGGAUAUGCGUACGUUGUCCGUAGGCGACGUGCGCAGAAGGCGCAAGGU |  |  | 63.3 | 81 |

| Sequence | apparent Kd [1] [nM] | apparent Kd [2] [nM] | apparent Kd [3] [nM] | apparent Kd [4] [nM] |
| --- | --- | --- | --- | --- |
| AAACACAAACAUGAGGAUCACCCAUGUGGCGAAAGCCUUGGGAGAAGGGCGAUUGCAAAGCAAUCGCAGGAUAUUCGUAUUGUG | 370 | 26.9 |  |  |
| GUCAUACAUGAGGAUCACCCAUGUGAGGAUAUGAGUGGUGCUGAUAGGUCGGCACCACUCAGAAGGCGCAUGAU |  |  | 77.1 | 293 |
| CGCUGGUGACAGCAUCCAUCAAAACAUGAGGAUCACCCAUGUAGAAGGCUGUACGGUUACCGUACAGAGGAUAUACAAUGAUGC |  |  | 15.1 | 28.4 |
| GCAAAACAUGAGGAUCACCCAUGUCAACAAAAUCAAGGAUAUGAGCCGGCAAUGCCAGCAUCAGAAGGUGAACCUU | 81.9 | 86.5 |  |  |
| UAUUAACACGAAGGAUAUGCUUACAUGAGGAUCACCCAUGUAUGUAUAUUGAUCCAGAUUUUUGAGCAGAAGGUCGUGAGUAAA |  |  | 35.3 | 141 |
| GGAUAGUGAGGAUAUCGAUGUUAGGAGGAGGAGGUAGGAGGCGAGAAGGCACAUGAGGAUCACCCAUGUAUGGU |  |  | 31.8 | 29.4 |
| GAAUAUUCGUUGUACAUGAGGAUCACCCAUGUAACUUGACAUGAGGAUAUGGAUUCUAAUUGGAUCCAGAAGGCAUGAAUAUUC | 48.4 | 21.8 |  |  |
| GUCAGUUCGUGAGGAUAUACAACACUGCUUCGGCAGUGUAUUAAGAUCACAUGAGGAUCACCCAUGUAGAAGGCACGAGCUGAU |  |  | 14 | 269 |
| GGAGGACGAAACAUGAGGAUCACCCAUGUGUUAUAAUUAAUAUAGGAUAUGUUUAUACUUUUUGGGCAGAAGGAUGAUAAUGCU | 21.9 | 16.9 |  |  |
| GUAGCUACAUGAGGAUCACCCAUGUAGGAUAUCGCUAUUGUAAUCAUGUUACAUGAUUACAAUAGCGAGAAGGACGUGUGCUAC |  |  | 9.03 | 10.4 |
| GUGUACAUCGGAGGAUAUCAUGUAAAUACAUGAGGAUCACCCAUGUCGAUGGAGACAUCGGAGAUUGAGAAGGCCGAUGUACCG | 169 | 9.35 |  |  |
| UUACUAUAACAGAAGGGUAGAUAGUAUAUAGAUGCAGGAUAUGUUACAUGAGGAUCACCCAUGUUUCACCCACAUGAGGAUCAC |  |  | 32 | 70.3 |
| GUGUAGUUAGGAUAUGCUGGAAUCUAGCGAAGCUAGGUUCCACAUGAGGAUCACCCAUGUAGAAGGGACUACAC |  |  |  | 73 |
| GCUUUUCUAGCCAAGUGGUAGAGCGCAGAAGGCCAACAUGAGGAUCACCCAUGUAUAAAGAACAUGGAGGAUAUGCGUCACCUU | 73.7 | 6.5 |  |  |
| ACUAAGGAGGUAGGAUAUUGUGUGGUGGCCGGGCUCCCACGGCGAGCGGCACAAGAAGGAUCCCAACAUGAGGAUCACCCAUGU | 48.9 | 26.1 |  |  |
| AGUCCAGAAGGAUAUACAUAGGUGAAAAAAAAAAAAAAACUACAUGAGGAUCACCCAUGUAGAAGGUCUGGACA |  |  | 93.5 | 46 |
| CCAGCGUGUGUGAGGAUAUGCUGGUCCUUGGAUCAGCAGAAGGCACAUGAGGAUCACCCAUGUGAGAACGUUGG |  |  | 23.1 | 105 |
| GUGUACAGAGGAUAUACAUAAGCUAGGAAACUAGCAUCUUCACAUGAGGAUCACCCAUGUAGAAGGCUGUACAC |  |  | 19.8 | 78.5 |
| AUGGUUGUCGUAGGAUAUGUAGGAUAUUCCUACAUGAGGAUCACCCAUGUUCGCAUGGAAGAAGGACGGAAGGACGAUGACCAG | 452 | 163 |  |  |
| UUUAUAAUAAGAUCAAUUAAUUAACAUGAGGAUCACCCAUGUGAGGAUAUCAGCUCGUGUAGAGCUGAGAAGGCACAAUAUAAG |  |  | 43.8 | 69.3 |
| CGUCAGUGAGGAUAUGGUAUCGUGUACAUGAGGAUCACCCAUGUUUCUUGGGACUAUAUACUAGAAGGCACUGACG |  |  | 16 | 35.3 |
| GGAAAACAUGAGGAUCACCCAUGUGAGGAUAUCGAUGUCCAACCCAAAGUGCGGGACUCGAGAAGGCACUUGGA |  |  | 45.7 | 31.5 |
| AACAUUCUAUCUCAGGAUAUCAUGUCAAAGACAUGAGGAUCACCCAUGUACCAGGAAACUGGUUAUGAGAAGGGAGAUAGAAUGA | 1220 | 227 |  |  |
| CUUCAGUCAGGAUAUGUUAAUCUCGCCACUCGGCGAACCGGACAGAAGGGACAUGAGGAUCACCCAUGUUAAAA |  |  | 34.7 | 19.7 |
